Screens deposited in PubChem by several laboratories.
Hits are enriched below; roughly 6.3% of the tested compounds scored in any of these assays.
SF-1 act: SF-1 (human) activation; Q13285; CHO-K1 Gal4-SF-1 LBD luciferase reporter; % increase over DMSO SF-1-specific signal; activation, % at 10 µM; hit rate 1.9% among 65,000; AID 522;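 active means activation above the mean activation of all tested compounds plus 3 SD, cut at about 50% in these data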
Target sequence (Q13285 whole entry, looked up, the tested form may be a part): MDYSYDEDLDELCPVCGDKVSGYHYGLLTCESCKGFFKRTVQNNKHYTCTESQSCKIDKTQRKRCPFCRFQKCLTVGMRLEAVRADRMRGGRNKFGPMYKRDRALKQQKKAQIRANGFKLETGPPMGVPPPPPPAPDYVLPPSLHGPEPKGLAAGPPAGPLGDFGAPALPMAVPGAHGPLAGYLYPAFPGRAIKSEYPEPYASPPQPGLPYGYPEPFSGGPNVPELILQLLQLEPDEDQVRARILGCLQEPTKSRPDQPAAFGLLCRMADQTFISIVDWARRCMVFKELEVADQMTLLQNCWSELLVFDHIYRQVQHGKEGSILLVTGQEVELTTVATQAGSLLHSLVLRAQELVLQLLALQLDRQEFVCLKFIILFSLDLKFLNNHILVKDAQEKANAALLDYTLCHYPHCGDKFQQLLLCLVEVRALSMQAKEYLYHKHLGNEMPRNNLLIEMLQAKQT
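material = CHO-K1 cells with Gal4–hSF-1 LBD chimera plus Gal4-driven luciferase | compound = 10 µM single point, 1% DMSO | incubation = 20 h compound exposure at 37 °C after 1 h cell settling | measured by = SteadyLite luciferase luminescence | evaluation = percent activation relative to DMSO median and mock-transfected background | control set = DMSO negative control and −SF1 background wells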
RORA act: RORA (human) activation; P35398; CHO-K1 Gal4-RORA LBD luciferase reporter, luminescence; percent increase over mock-subtracted basal signal; activation, % at 10 µM; hit rate 1.5% among 65,000;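 active means activation above the mean of all tested compounds plus 3 SD, cut at about 49% in these data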
MT1-MMP txn act: MT1-MMP promoter transcription activation; activation factor at 10 µM; hit rate 0.16% among 86,000; HT1080 MT1-MMP promoter luciferase reporter, luminescence, overnight; active compounds read high;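 active means activation factor of at least 2 for MT1-MMP transcription at 10 µM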
M1 ag: activates the M1 muscarinic receptor; CHO-M1 cells, Fluo-4 calcium fluorescence, agonist mode; active compounds read high; B-score at 10 µM; hit rate 3% among 64,000;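 active means fluorescence rise, raw or as B-score row- and column-corrected plate score, outside the 99.7% band of its plate's samples, either direction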
M1 antagonist: blocks the rat M1 muscarinic receptor response to acetylcholine; AID 628; CHO-M1 cells, Fluo-4 calcium, ACh EC80 antagonist mode; active compounds read low; P08482; hit rate 3.4% among 64,000; B-score at 10 µM;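 active means calcium fluorescence response, raw or row-and-column corrected B-score, differing from the plate sample mean either way at a set confidence level, mostly lower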
M1 ag confirm: rat M1 muscarinic agonism, confirmation; shares compounds with M1 ag; CHO-M1 cells, Fluo-4 calcium fluorescence, agonist mode; actives lie on both sides; fluorescence change (max-min) at 10 µM; hit rate 19% among 1,700;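 active means fluorescence change differs from the solvent-only DMSO control mean at a set confidence level in both duplicate runs; inconclusive means differs from solvent-only control mean in just one of two runs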;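 further: an EC20 dose of acetylcholine follows compound addition during the same imaging run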
M4 ag counter: rat M4 muscarinic agonism, M1 counter-screen; shares compounds with M1 ag; CHO M4/Gqi5 cells, Fluo-4 calcium fluorescence, agonist mode; actives lie on both sides; fluorescence change (max-min) at 10 µM; hit rate 9% among 1,700;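 active means fluorescence change differing from the plate's solvent-only control wells at 99.7% confidence in both duplicates, whether higher or lower; inconclusive means differs from solvent controls in only one of two duplicates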
Numbers stand for hits; n = inactive; u = inconclusive; x = no result given.

SMILES	SF-1 act	RORA act	MT1-MMP txn act	M1 ag	M1 antagonist	M1 ag confirm	M4 ag counter
CCOC(=O)SC1=N/C(=C\c2ccc(N(C)C)cc2)C(=O)S1	n	n	n	10.4	n	u	u
CCN=c1sc(C(=O)NCCc2ccccc2)cc(=O)n1CC	n	n	n	12.1	-2.94	n	n
CC1(C)Cc2nc3oc4c(N(CCO)Cc5ccccc5)ncnc4c3cc2CO1	n	n	n	8.13	n	n	n
CCCCN(CCCC)CCNC(=O)Cc1nc2c(c(=O)[nH]c(=O)n2C)n1C	n	n	n	n	n	x	x
COc1ccc(-c2nnc(SCc3nnc(-c4ccccc4)o3)n2-c2ccccc2)cc1	n	n	n	n	n	x	x
CCOC(=O)c1cc2c(=O)n3ccccc3nc2n(C(C)C)c1=NC(=O)c1ccncc1	n	n	n	2.5	n	u	n
CCOc1ccc2nc(NCCNC(=O)CC)c(C#N)cc2c1	n	n	n	9.69	n	133	n
COc1ccc2[nH]c(=O)c(CN(CC3CCCO3)C(=O)Nc3ccccc3OC)cc2c1 (configuration not stated)	n	n	n	6.43	n	n	n
CCC(=O)Nc1nc(-c2ccccc2)ns1	x	x	n	x	x	x	x
Cc1cc(-n2c(C)cc(C(=O)CN3C(=O)NC4(CCCC4)C3=O)c2C)no1	n	n	n	n	n	x	x
COc1ccc(C2C=C(c3cccs3)Nc3nc(CCCO)nn32)cc1 (configuration not stated)	n	n	n	288	-17.8	2868	2408
O=C1CC(c2ccc(F)cc2)Sc2ccccc2N1 (configuration not stated)	n	n	n	n	n	x	x
O=C(NC(Cc1c[nH]c2ccccc12)C(=O)O)c1ccco1 (configuration not stated)	x	x	n	x	x	x	x
Cc1ccc(Cl)cc1N1CCN(C(=O)Cn2ccc3ccccc3c2=O)CC1	n	n	n	8.75	n	n	n
CC1CC(=O)N(CC(=O)NCc2ccc3c(c2)OCO3)c2ccccc2S1 (configuration not stated)	n	n	n	n	n	x	x
c1ccc(CN2CCN(c3ncnc4c3[nH]c3ccccc34)CC2)cc1	n	n	n	3.91	-2.74	n	u
CCCc1cc(NCCN2CCOCC2)n2c(nc3ccccc32)c1C#N	n	n	n	n	n	x	x
Cc1cccc(Cn2cnc3c(nnn3Cc3ccccc3F)c2=O)c1	n	n	n	10.8	-2.69	-34.2	n
OCCCc1nc2n(n1)C(c1ccccc1)C=C(c1ccccc1)N2 (configuration not stated)	n	n	n	12.2	n	74.3	n
Cc1ccc(-n2nnc3c(=O)n(CC(=O)NCC4CCCO4)cnc32)cc1 (configuration not stated)	n	n	n	n	n	x	x
COc1ccccc1N1CCN(C(=O)CSc2nc3ccccc3c(=O)n2CC2CCCO2)CC1 (configuration not stated)	n	n	n	9.71	n	n	n
COC(=O)c1ccccc1NC(=O)Cn1cc(Br)cn1	n	n	n	n	n	x	x
COC(=O)[C@H]1C[C@@H]1[C@H](NC(=O)c1cc(C)nn1C)c1ccccc1	x	x	n	x	x	x	x
O=C(C1CCN(S(=O)(=O)c2cccc3nsnc23)CC1)N1CC=C(c2ccccc2)CC1	n	n	n	7.48	n	n	n
CCOC(=O)c1c(C)nc(-c2ccccc2)nc1NC(C)=O	n	n	n	n	n	x	x
SMILES	SF-1 act	RORA act	MT1-MMP txn act	M1 ag	M1 antagonist	M1 ag confirm	M4 ag counter
CCC(=O)c1ccc(OCC(O)CN2CCN(S(=O)(=O)N3CCCCC3)CC2)cc1 (configuration not stated)	n	n	n	n	n	x	x
Cc1ccc(C)c(N2CCN(C(=O)CCNC(=O)Cn3ccc4ccccc4c3=O)CC2)c1	n	n	n	n	n	x	x
CC(C)n1nc(C(=O)OCC(=O)N(C)C2CCS(=O)(=O)C2)c2ccccc2c1=O (configuration not stated)	n	n	n	10.1	n	n	n
O=C(Nc1cc(Cl)cc(Cl)c1)c1cnn2cccnc12	x	x	n	x	x	x	x
CCOC(=O)c1cn2cccnc2n1	x	x	n	x	x	x	x
O=C(Nc1ccccc1)N1CCN(c2nc3ccccc3s2)CC1	n	n	n	4.66	n	n	n
CCn1c(SCC(=O)N2CCCc3ccccc32)nc2cccnc21	n	n	n	n	n	x	x
COc1cc2nc(NC(=O)c3ccccc3)[nH]c(=O)c2cc1OC	n	n	n	n	n	x	x
Cc1cc(C)nc(/N=C2\NC(=O)CC(C(=O)O)N2CCc2c[nH]c3ccccc23)n1 (configuration not stated)	n	n	n	3.2	n	n	n
CCN(CC)c1ccc2c(c1)OC(N)=C(C#N)C2c1cccnc1 (configuration not stated)	n	n	n	18.3	-4.59	681	652
Cc1nn(-c2ccccc2)c(Cl)c1C(=O)N1CCN(c2ncnc3c2cnn3-c2ccccc2)CC1	n	n	n	2.54	-3.4	-27.3	n
Cc1cc(NC(=O)COc2ncnc3sc(C)c(C)c23)no1	n	n	n	15	n	n	n
FC(F)(F)c1ccc(CN2C[C@@H]3C(c4ccc(Cl)nc4)C4(c5ccccc5)CC3(C4)[C@H]2c2ccccc2)cc1 (some centres not stated)	x	x	n	x	x	x	x
Cc1nn(C(=O)c2ccccc2)c2c1C(=O)CC(C)(C)C2	n	n	n	9.72	n	n	u
Cc1ccc(OCC(O)CN2CCN(CC(O)COc3ccc(C)cc3)CC2)cc1 (configuration not stated)	n	n	n	n	n	x	x
O=C(CSc1n[nH]c(-c2ccccc2O)n1)N1CCCc2ccccc21	n	n	n	11.1	n	u	n
COc1ccc(CN2CCC(C(=O)NCCc3ccc(OC)c(OC)c3)CC2)c(OC)c1	x	x	n	x	x	x	x
CCC(=O)N1c2ccccc2-c2nnc(SC)nc2OC1c1ccc(N(C)C)cc1 (configuration not stated)	n	n	n	n	n	x	x
CC1Cc2ccccc2N1C(=O)c1ccc2snnc2c1 (configuration not stated)	n	n	n	7.53	n	n	u
COc1cccc(OCCn2cc(C(=O)c3ccco3)c3ccccc32)c1	n	n	n	5.01	n	n	n
CC(C)COC(=O)NCCCOC(=O)Nc1ccccc1	n	n	n	n	n	x	x
CCOc1ccc2nc(NC(=O)c3ccoc3C)sc2c1	n	n	x	n	n	x	x
CCC[C@@H]1C[C@@]1(CCC)C(NC(=O)c1ccco1)c1ccc(Cl)cc1 (some centres not stated)	x	x	n	x	x	x	x
COC(=O)Nc1sc2c(c1C(=O)NCc1ccco1)CCC2	n	n	n	n	n	x	x
